Values after ≈ are worked out from the molar mass of the structure shown.
Key:
Type in all cases: functional
Staphylococcus aureus [1] = assay: Antibacterial activity against ciprofloxacin-susceptible Staphylococcus aureus OC4172 by broth microdilution method
Outline: (§1)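 MIC by broth microdilution following CLSI M07-A9 guidelines for aerobically growing bacteria. Where a compound was tested more than once, across several test dates or batches, the modal MIC is reported.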

Streptococcus pneumoniae [2] = assay: Antibacterial activity against ciprofloxacin-resistant Streptococcus pneumoniae OC5465 clinical isolate by broth microdilution method
Streptococcus pneumoniae [3] = assay: Antibacterial activity against ciprofloxacin-resistant Streptococcus pneumoniae OC6578 clinical isolate by broth microdilution method
Streptococcus pneumoniae [4] = assay: Antibacterial activity against ciprofloxacin-resistant Streptococcus pneumoniae OC6608 clinical isolate by broth microdilution method
Streptococcus pneumoniae [5] = assay: Antibacterial activity against ciprofloxacin-susceptible Streptococcus pneumoniae ATCC49619 by broth microdilution method; outline: as §1
[6] = test system: Staphylococcus epidermidis; assay: Antibacterial activity against methicillin-resistant Staphylococcus epidermidis OC5340 by broth microdilution method
Outline: (§2)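 Broth microdilution MIC per CLSI M07-A9 guidelines for aerobically growing bacteria. Where a compound was tested several times (multiple test dates and batches), the modal MIC is reported.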

Staphylococcus aureus [7] = assay: Antibacterial activity against methicillin-resistant Staphylococcus aureus OC2805 by broth microdilution method; outline: as §2
Escherichia coli = assay: Antibacterial activity against Escherichia coli ATCC 25922 by broth microdilution method; outline: as §1

For COc1c(N2CCC(=C(Cl)CN(C)C)CC2)c(F)cc2c(=O)c(C(=O)O)cn(C3CC3)c12, the MIC (Staphylococcus aureus [1]) was 0.25 µg/mL (≈ 0.539 µM), the MIC (Streptococcus pneumoniae [2]) was 2 µg/mL (≈ 4.31 µM) and the MIC (Streptococcus pneumoniae [3]) was 8 µg/mL (≈ 17.2 µM). It also gave an MIC (Streptococcus pneumoniae [4]) of 8 µg/mL (≈ 17.2 µM) and an MIC (Streptococcus pneumoniae [5]) of 0.5 µg/mL (≈ 1.08 µM).

With NCC=C1CCN(c2nc3c(cc2F)c(=O)c(C(=O)O)cn3C2CC2)CC1 the MIC (Staphylococcus aureus [1]) was 0.12 µg/mL (≈ 0.322 µM), the MIC (Streptococcus pneumoniae [3]) was 8 µg/mL (≈ 21.5 µM) and the MIC (Streptococcus pneumoniae [4]) was 8 µg/mL (≈ 21.5 µM). For the same molecule, the MIC (Streptococcus pneumoniae [5]) was 0.5 µg/mL (≈ 1.34 µM).

NCC(F)=C1CCN(c2nc3c(cc2F)c(=O)c(C(=O)O)cn3C2CC2)CC1 showed an MIC (Staphylococcus aureus [1]) of 0.03 µg/mL (≈ 0.0768 µM), an MIC (Streptococcus pneumoniae [2]) of 1 µg/mL (≈ 2.56 µM) and an MIC (Streptococcus pneumoniae [3]) of 0.5 µg/mL (≈ 1.28 µM). For the same molecule, the MIC (Streptococcus pneumoniae [4]) was 2 µg/mL (≈ 5.12 µM) and the MIC (Streptococcus pneumoniae [5]) was 0.12 µg/mL (≈ 0.307 µM).

For CC(CN)=C1CCN(c2nc3c(cc2F)c(=O)c(C(=O)O)cn3C2CC2)CC1, the MIC (Staphylococcus aureus [1]) was 0.06 µg/mL (≈ 0.155 µM), the MIC (Streptococcus pneumoniae [2]) was 1 µg/mL (≈ 2.59 µM) and the MIC (Streptococcus pneumoniae [3]) was 1 µg/mL (≈ 2.59 µM). The MIC (Streptococcus pneumoniae [4]) was 0.25 µg/mL (≈ 0.647 µM) and the MIC (Streptococcus pneumoniae [5]) was 0.12 µg/mL (≈ 0.311 µM).

NCC(Cl)=C1CCN(c2nc3c(cc2F)c(=O)c(C(=O)O)cn3C2CC2)CC1 was tested, and the MIC (Staphylococcus aureus [1]) was 0.06 µg/mL (≈ 0.147 µM), the MIC (Streptococcus pneumoniae [2]) was 1 µg/mL (≈ 2.46 µM) and the MIC (Streptococcus pneumoniae [3]) was 0.25 µg/mL (≈ 0.614 µM). For the same molecule, the MIC (Streptococcus pneumoniae [4]) was 1 µg/mL (≈ 2.46 µM) and the MIC (Streptococcus pneumoniae [5]) was 0.12 µg/mL (≈ 0.295 µM).

NCC(F)=C1CCN(c2cc3c(cc2F)c(=O)c(C(=O)O)cn3C2CC2)CC1 showed an MIC (Staphylococcus aureus [1]) of 0.03 µg/mL (≈ 0.077 µM), an MIC (Streptococcus pneumoniae [3]) of 1 µg/mL (≈ 2.57 µM) and an MIC (Streptococcus pneumoniae [5]) of 0.06 µg/mL (≈ 0.154 µM).

In the case of CC(CN)=C1CCN(c2cc3c(cc2F)c(=O)c(C(=O)O)cn3C2CC2)CC1, the MIC (Staphylococcus aureus [1]) is reported as 0.12 µg/mL (≈ 0.311 µM), the MIC (Streptococcus pneumoniae [2]) is reported as 8 µg/mL (≈ 20.8 µM) and the MIC (Streptococcus pneumoniae [3]) is reported as 2 µg/mL (≈ 5.19 µM). It also gave an MIC (Streptococcus pneumoniae [4]) of 8 µg/mL (≈ 20.8 µM) and an MIC (Streptococcus pneumoniae [5]) of 1 µg/mL (≈ 2.59 µM).

With NCC(Cl)=C1CCN(c2cc3c(cc2F)c(=O)c(C(=O)O)cn3C2CC2)CC1 the MIC (Staphylococcus aureus [1]) was 0.03 µg/mL (≈ 0.0739 µM), the MIC (Streptococcus pneumoniae [2]) was 1 µg/mL (≈ 2.46 µM) and the MIC (Streptococcus pneumoniae [3]) was 0.5 µg/mL (≈ 1.23 µM). It also gave an MIC (Streptococcus pneumoniae [5]) of 0.12 µg/mL (≈ 0.296 µM).

C[C@H]1COc2c(N3CCC(=C(Cl)CN)CC3)c(F)cc3c(=O)c(C(=O)O)cn1c23 was tested, and the MIC (Staphylococcus aureus [1]) was no more than 0.015 µg/mL, the MIC (Streptococcus pneumoniae [2]) was 0.5 µg/mL (≈ 1.19 µM) and the MIC (Streptococcus pneumoniae [3]) was 0.25 µg/mL (≈ 0.593 µM). The MIC (Streptococcus pneumoniae [4]) was 0.25 µg/mL (≈ 0.593 µM) and the MIC (Streptococcus pneumoniae [5]) was 0.03 µg/mL (≈ 0.0711 µM).

NCC(F)=C1CCN(c2c(F)cc3c(=O)c(C(=O)O)cn(C4CC4)c3c2OC(F)F)CC1 was tested, and the MIC (Staphylococcus aureus [1]) was 0.06 µg/mL (≈ 0.132 µM), the MIC (Streptococcus pneumoniae [2]) was 0.25 µg/mL (≈ 0.549 µM) and the MIC (Streptococcus pneumoniae [3]) was 2 µg/mL (≈ 4.39 µM). It also gave an MIC (Streptococcus pneumoniae [4]) of 0.25 µg/mL (≈ 0.549 µM) and an MIC (Streptococcus pneumoniae [5]) of 0.25 µg/mL (≈ 0.549 µM).

Molecule NCC(Cl)=C1CCN(c2c(F)cc3c(=O)c(C(=O)O)cn(C4CC4)c3c2OC(F)F)CC1 has an MIC [6] of 0.5 µg/mL (≈ 1.06 µM), an MIC (Staphylococcus aureus [7]) of 1 µg/mL (≈ 2.12 µM) and an MIC (Escherichia coli) of 0.5 µg/mL (≈ 1.06 µM). It also gave an MIC (Staphylococcus aureus [1]) of 0.06 µg/mL (≈ 0.127 µM), an MIC (Streptococcus pneumoniae [2]) of 0.12 µg/mL (≈ 0.254 µM) and an MIC (Streptococcus pneumoniae [3]) of 1 µg/mL (≈ 2.12 µM). For the same molecule, the MIC (Streptococcus pneumoniae [4]) was 0.5 µg/mL (≈ 1.06 µM) and the MIC (Streptococcus pneumoniae [5]) was 0.12 µg/mL (≈ 0.254 µM).

COc1c(N2CCC(=C(F)CN)CC2)c(F)cc2c(=O)c(C(=O)O)cn(C3CC3)c12 was tested, and the MIC (Staphylococcus aureus [1]) was 0.03 µg/mL (≈ 0.0715 µM), the MIC (Streptococcus pneumoniae [2]) was 0.5 µg/mL (≈ 1.19 µM) and the MIC (Streptococcus pneumoniae [3]) was 1 µg/mL (≈ 2.38 µM). For the same molecule, the MIC (Streptococcus pneumoniae [4]) was 0.5 µg/mL (≈ 1.19 µM) and the MIC (Streptococcus pneumoniae [5]) was 0.12 µg/mL (≈ 0.286 µM).

With COc1c(N2CCC(=C(C)CN)CC2)c(F)cc2c(=O)c(C(=O)O)cn(C3CC3)c12 the MIC (Staphylococcus aureus [1]) was 0.03 µg/mL (≈ 0.0722 µM), the MIC (Streptococcus pneumoniae [2]) was 0.25 µg/mL (≈ 0.602 µM) and the MIC (Streptococcus pneumoniae [3]) was 0.25 µg/mL (≈ 0.602 µM). The MIC (Streptococcus pneumoniae [5]) was 0.12 µg/mL (≈ 0.289 µM).

COc1c(N2CCC(=C(Cl)CN)CC2)c(F)cc2c(=O)c(C(=O)O)cn(C3CC3)c12 showed an MIC [6] of 0.25 µg/mL (≈ 0.574 µM), an MIC (Staphylococcus aureus [7]) of 0.25 µg/mL (≈ 0.574 µM) and an MIC (Escherichia coli) of 0.25 µg/mL (≈ 0.574 µM). For the same molecule, the MIC (Staphylococcus aureus [1]) was no more than 0.015 µg/mL, the MIC (Streptococcus pneumoniae [2]) was 0.25 µg/mL (≈ 0.574 µM) and the MIC (Streptococcus pneumoniae [3]) was 0.25 µg/mL (≈ 0.574 µM). It also gave an MIC (Streptococcus pneumoniae [4]) of 0.25 µg/mL (≈ 0.574 µM) and an MIC (Streptococcus pneumoniae [5]) of 0.06 µg/mL (≈ 0.138 µM).

CNCC(Cl)=C1CCN(c2c(F)cc3c(=O)c(C(=O)O)cn(C4CC4)c3c2OC)CC1 gave an MIC [6] of 0.5 µg/mL (≈ 1.11 µM), an MIC (Staphylococcus aureus [7]) of 0.5 µg/mL (≈ 1.11 µM) and an MIC (Escherichia coli) of 0.5 µg/mL (≈ 1.11 µM). It also gave an MIC (Staphylococcus aureus [1]) of no more than 0.015 µg/mL, an MIC (Streptococcus pneumoniae [2]) of 0.25 µg/mL (≈ 0.556 µM) and an MIC (Streptococcus pneumoniae [3]) of 0.5 µg/mL (≈ 1.11 µM). The MIC (Streptococcus pneumoniae [4]) was 0.25 µg/mL (≈ 0.556 µM) and the MIC (Streptococcus pneumoniae [5]) was 0.06 µg/mL (≈ 0.133 µM).

Molecule COc1c(N2CCC(=C(Cl)CNC(C)C)CC2)c(F)cc2c(=O)c(C(=O)O)cn(C3CC3)c12 has an MIC (Staphylococcus aureus [1]) of 0.12 µg/mL (≈ 0.251 µM), an MIC (Streptococcus pneumoniae [2]) of 2 µg/mL (≈ 4.18 µM) and an MIC (Streptococcus pneumoniae [3]) of 4 µg/mL (≈ 8.37 µM). It also gave an MIC (Streptococcus pneumoniae [5]) of 0.5 µg/mL (≈ 1.05 µM).

CCNCC(Cl)=C1CCN(c2c(F)cc3c(=O)c(C(=O)O)cn(C4CC4)c3c2OC)CC1 gave an MIC (Staphylococcus aureus [1]) of 0.12 µg/mL (≈ 0.259 µM), an MIC (Streptococcus pneumoniae [2]) of 1 µg/mL (≈ 2.16 µM) and an MIC (Streptococcus pneumoniae [3]) of 1 µg/mL (≈ 2.16 µM). For the same molecule, the MIC (Streptococcus pneumoniae [4]) was 1 µg/mL (≈ 2.16 µM) and the MIC (Streptococcus pneumoniae [5]) was 0.25 µg/mL (≈ 0.539 µM).

CC1COc2c(N3CCC(=C(F)CN)CC3)c(F)cc3c(=O)c(C(=O)O)cn1c23 (racemic) showed an MIC (Staphylococcus aureus [1]) of 0.25 µg/mL (≈ 0.617 µM), an MIC (Streptococcus pneumoniae [2]) of 8 µg/mL (≈ 19.7 µM) and an MIC (Streptococcus pneumoniae [3]) of 8 µg/mL (≈ 19.7 µM). It also gave an MIC (Streptococcus pneumoniae [4]) of 2 µg/mL (≈ 4.93 µM) and an MIC (Streptococcus pneumoniae [5]) of 0.5 µg/mL (≈ 1.23 µM).

CC(CN)=C1CCN(c2c(F)cc3c(=O)c(C(=O)O)cn4c3c2OCC4C)CC1 (racemic) showed an MIC (Staphylococcus aureus [1]) of 0.5 µg/mL (≈ 1.25 µM), an MIC (Streptococcus pneumoniae [2]) greater than 16 µg/mL and an MIC (Streptococcus pneumoniae [3]) greater than 16 µg/mL. The MIC (Streptococcus pneumoniae [4]) was 4 µg/mL (≈ 9.96 µM) and the MIC (Streptococcus pneumoniae [5]) was 1 µg/mL (≈ 2.49 µM).

O=C(O)c1cn(C2CC2)c2cc(N3CCNCC3)c(F)cc2c1=O [CIPROFLOXACIN] was tested, and the MIC [6] was 8 µg/mL (≈ 24.1 µM), the MIC (Staphylococcus aureus [1]) was 0.12 µg/mL (≈ 0.362 µM) and the MIC (Streptococcus pneumoniae [5]) was 1 µg/mL (≈ 3.02 µM).
